Test results reported in ChEMBL document CHEMBL3098013, “Novel pyrazole integrated 1,3,4-oxadiazoles: synthesis, characterization and antimicrobial evaluation” (2014).
In brackets after ≈: the same amount, converted by molar mass.

Tests used:
Format in all cases: functional
Klebsiella pneumoniae [1] = test: Antimicrobial activity against Klebsiella pneumoniae MTCC 3384 at 50 ug/ml after 24 hrs by disc diffusion method; conditions: MTCC 3384, 24 h, read-out: DIZ
Method in brief: (§1)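 Agar diffusion read-out is the diameter of the inhibition zone in mm. Each test was run in six replicates and reported as mean ± standard deviation, taken from at least three determinations.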

Staphylococcus aureus [2] = test: Antimicrobial activity against Staphylococcus aureus MTCC 96 after 24 hrs by microdilution method; conditions: MTCC 96, 24 h
Method in brief: (§2)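 The minimal inhibitory concentration was determined by dilution, alongside minimal bactericidal concentration for bacterial strains and minimal fungicidal concentration for fungal strains. Tests were run in six replicates, and the value is the mean of at least three determinations.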

Staphylococcus aureus [3] = test: Antimicrobial activity against Staphylococcus aureus MTCC 96 at 100 ug/ml after 24 hrs by disc diffusion method; conditions: MTCC 96, 24 h, read-out: DIZ; method in brief: as §1
Klebsiella pneumoniae [4] = test: Antimicrobial activity against Klebsiella pneumoniae MTCC 3384 after 24 hrs by microdilution method; conditions: MTCC 3384, 24 h; method in brief: as §2
Escherichia coli [5] = test: Antimicrobial activity against Escherichia coli MTCC 724 at 100 ug/ml after 24 hrs by disc diffusion method; conditions: MTCC 724, 24 h, read-out: DIZ; method in brief: as §1
Klebsiella pneumoniae [6] = test: Antimicrobial activity against Klebsiella pneumoniae MTCC 3384 at 100 ug/ml after 24 hrs by disc diffusion method; conditions: MTCC 3384, 24 h, read-out: DIZ; method in brief: as §1
Staphylococcus aureus [7] = test: Antimicrobial activity against Staphylococcus aureus MTCC 96 at 50 ug/ml after 24 hrs by disc diffusion method; conditions: MTCC 96, 24 h, read-out: DIZ; method in brief: as §1
Bacillus cereus [8] = test: Antimicrobial activity against Bacillus cereus MTCC 8372 at 50 ug/ml after 24 hrs by disc diffusion method; conditions: MTCC 8372, 24 h, read-out: DIZ; method in brief: as §1
Bacillus cereus [9] = test: Antimicrobial activity against Bacillus cereus MTCC 8372 after 24 hrs by microdilution method; conditions: MTCC 8372, 24 h; method in brief: as §2
Bacillus cereus [10] = test: Antimicrobial activity against Bacillus cereus MTCC 8372 at 100 ug/ml after 24 hrs by disc diffusion method; conditions: MTCC 8372, 24 h, read-out: DIZ; method in brief: as §1
Escherichia coli [11] = test: Antimicrobial activity against Escherichia coli MTCC 724 after 24 hrs by microdilution method; conditions: MTCC 724, 24 h; method in brief: as §2
Escherichia coli [12] = test: Antimicrobial activity against Escherichia coli MTCC 724 at 50 ug/ml after 24 hrs by disc diffusion method; conditions: MTCC 724, 24 h, read-out: DIZ; method in brief: as §1
Fusarium verticillioides [13] = test: Antimicrobial activity against Fusarium moniliforme MTCC 156 at 100 ug/ml after 48 hrs by disc diffusion method; conditions: for zone of inhibition at 100 µg/mL: MTCC 156, 48 h, read-out: DIZ; method in brief: as §1
Fusarium oxysporum [14] = test: Antimicrobial activity against Fusarium oxysporum MTCC 284 at 50 ug/ml after 48 hrs by disc diffusion method; conditions: for zone of inhibition at 50 µg/mL: MTCC 284, 48 h, read-out: DIZ; method in brief: as §1
Aspergillus niger [15] = test: Antimicrobial activity against Aspergillus niger MTCC 281 at 100 ug/ml after 48 hrs by disc diffusion method; conditions: for zone of inhibition at 100 µg/mL: MTCC 281, 48 h, read-out: DIZ; method in brief: as §1
Aspergillus flavus [16] = test: Antimicrobial activity against Aspergillus flavus MTCC 873 after 48 hrs by microdilution method; method in brief: as §2
Fusarium verticillioides [17] = test: Antimicrobial activity against Fusarium moniliforme MTCC 156 after 48 hrs by microdilution method; method in brief: as §2
Fusarium verticillioides [18] = test: Antimicrobial activity against Fusarium moniliforme MTCC 156 at 50 ug/ml after 48 hrs by disc diffusion method; conditions: for zone of inhibition at 50 µg/mL: MTCC 156, 48 h, read-out: DIZ; method in brief: as §1
Aspergillus niger [19] = test: Antimicrobial activity against Aspergillus niger MTCC 281 at 50 ug/ml after 48 hrs by disc diffusion method; conditions: for zone of inhibition at 50 µg/mL: MTCC 281, 48 h, read-out: DIZ; method in brief: as §1
Aspergillus niger [20] = test: Antimicrobial activity against Aspergillus niger MTCC 281 after 48 hrs by microdilution method; method in brief: as §2
Aspergillus flavus [21] = test: Antimicrobial activity against Aspergillus flavus MTCC 873 at 50 ug/ml after 48 hrs by disc diffusion method; conditions: for zone of inhibition at 50 µg/mL: MTCC 873, 48 h, read-out: DIZ; method in brief: as §1
Aspergillus flavus [22] = test: Antimicrobial activity against Aspergillus flavus MTCC 873 at 100 ug/ml after 48 hrs by disc diffusion method; conditions: for zone of inhibition at 100 µg/mL: MTCC 873, 48 h, read-out: DIZ; method in brief: as §1
Fusarium oxysporum [23] = test: Antimicrobial activity against Fusarium oxysporum MTCC 284 at 100 ug/ml after 48 hrs by disc diffusion method; conditions: for zone of inhibition at 100 µg/mL: MTCC 284, 48 h, read-out: DIZ; method in brief: as §1
Fusarium oxysporum [24] = test: Antimicrobial activity against Fusarium oxysporum MTCC 284 after 48 hrs by microdilution method; method in brief: as §2

Compound | zone of inhibition at 50 µg/mL (Klebsiella pneumoniae [1]) | MBC (Staphylococcus aureus [2]) | MIC (Staphylococcus aureus [2]) | zone of inhibition at 100 µg/mL (Staphylococcus aureus [3]) | MBC (Klebsiella pneumoniae [4]) | MIC (Klebsiella pneumoniae [4]) | zone of inhibition at 100 µg/mL (Escherichia coli [5]) | zone of inhibition at 100 µg/mL (Klebsiella pneumoniae [6]) | zone of inhibition at 50 µg/mL (Staphylococcus aureus [7]) | zone of inhibition at 50 µg/mL (Bacillus cereus [8]) | MBC (Bacillus cereus [9]) | MIC (Bacillus cereus [9]) | zone of inhibition at 100 µg/mL (Bacillus cereus [10]) | MBC (Escherichia coli [11]) | MIC (Escherichia coli [11]) | zone of inhibition at 50 µg/mL (Escherichia coli [12]) | zone of inhibition at 100 µg/mL (Fusarium verticillioides [13]) | zone of inhibition at 50 µg/mL (Fusarium oxysporum [14]) | zone of inhibition at 100 µg/mL (Aspergillus niger [15]) | MFC (Aspergillus flavus [16]; MTCC 873, 48 h) | further results
CN(C)[C@@H]1C(O)=C(C(N)=O)C(=O)[C@@]2(O)C(O)=C3C(=O)c4c(O)cccc4[C@@](C)(O)[C@H]3C[C@@H]12 [TETRACYCLINE] | 12 mm | 120 µg/mL (≈ 270 µM) | 10 µg/mL (≈ 22.5 µM) | 20 mm | 120 µg/mL (≈ 270 µM) | 8 µg/mL (≈ 18 µM) | 30 mm | 20 mm | 9 mm | 10 mm | 120 µg/mL (≈ 270 µM) | 4 µg/mL (≈ 9 µM) | 21 mm | 120 µg/mL (≈ 270 µM) | 12 µg/mL (≈ 27 µM) | 18 mm | – | – | – | – | –
COc1cc(-c2nnc(-c3c(-c4cc(OC)c(OC)c(OC)c4)nn(-c4ccccc4)c3C)o2)cc(OC)c1OC | 11 mm | 150 µg/mL (≈ 269 µM) | 20 µg/mL (≈ 35.8 µM) | 24 mm | 155 µg/mL (≈ 277 µM) | 20 µg/mL (≈ 35.8 µM) | 36 mm | 21 mm | 10 mm | 12 mm | 160 µg/mL (≈ 286 µM) | 20 µg/mL (≈ 35.8 µM) | 23 mm | 150 µg/mL (≈ 269 µM) | 20 µg/mL (≈ 35.8 µM) | 21 mm | 22 mm | 14 mm | 25 mm | 215 µg/mL (≈ 385 µM) | MIC (Aspergillus flavus [16]; MTCC 873, 48 h): 30 µg/mL (≈ 53.7 µM); MFC (Fusarium verticillioides [17]; MTCC 156, 48 h): 225 µg/mL (≈ 403 µM); MIC (Fusarium verticillioides [17]; MTCC 156, 48 h): 25 µg/mL (≈ 44.8 µM); zone of inhibition at 50 µg/mL (Fusarium verticillioides [18]): 12 mm; zone of inhibition at 50 µg/mL (Aspergillus niger [19]): 11 mm; MFC (Aspergillus niger [20]; MTCC 281, 48 h): 225 µg/mL (≈ 403 µM); MIC (Aspergillus niger [20]; MTCC 281, 48 h): 25 µg/mL (≈ 44.8 µM); zone of inhibition at 50 µg/mL (Aspergillus flavus [21]): 18 mm; zone of inhibition at 100 µg/mL (Aspergillus flavus [22]): 23 mm; zone of inhibition at 100 µg/mL (Fusarium oxysporum [23]): 21 mm; MFC (Fusarium oxysporum [24]; MTCC 284, 48 h): 220 µg/mL (≈ 394 µM); MIC (Fusarium oxysporum [24]; MTCC 284, 48 h): 25 µg/mL (≈ 44.8 µM)
Cc1c(-c2nnc(-c3ccc(Cl)cc3)o2)c(-c2ccc(Cl)cc2)nn1-c1ccccc1 | 8 mm | 250 µg/mL (≈ 559 µM) | 40 µg/mL (≈ 89.4 µM) | 12 mm | 250 µg/mL (≈ 559 µM) | 50 µg/mL (≈ 112 µM) | 16 mm | 11 mm | 6 mm | 6 mm | 260 µg/mL (≈ 581 µM) | 40 µg/mL (≈ 89.4 µM) | 10 mm | 245 µg/mL (≈ 548 µM) | 45 µg/mL (≈ 101 µM) | 10 mm | 19 mm | 15 mm | 26 mm | 210 µg/mL (≈ 469 µM) | MIC (Aspergillus flavus [16]; MTCC 873, 48 h): 25 µg/mL (≈ 55.9 µM); MFC (Fusarium verticillioides [17]; MTCC 156, 48 h): 215 µg/mL (≈ 481 µM); MIC (Fusarium verticillioides [17]; MTCC 156, 48 h): 25 µg/mL (≈ 55.9 µM); zone of inhibition at 50 µg/mL (Fusarium verticillioides [18]): 10 mm; zone of inhibition at 50 µg/mL (Aspergillus niger [19]): 14 mm; MFC (Aspergillus niger [20]; MTCC 281, 48 h): 220 µg/mL (≈ 492 µM); MIC (Aspergillus niger [20]; MTCC 281, 48 h): 30 µg/mL (≈ 67.1 µM); zone of inhibition at 50 µg/mL (Aspergillus flavus [21]): 14 mm; zone of inhibition at 100 µg/mL (Aspergillus flavus [22]): 18 mm; zone of inhibition at 100 µg/mL (Fusarium oxysporum [23]): 28 mm; MFC (Fusarium oxysporum [24]; MTCC 284, 48 h): 215 µg/mL (≈ 481 µM); MIC (Fusarium oxysporum [24]; MTCC 284, 48 h): 30 µg/mL (≈ 67.1 µM)
NYSTATIN | – | – | – | – | – | – | – | – | – | – | – | – | – | – | – | – | – | – | – | – | inhibition zone (IZ) (Fusarium verticillioides [13]): 28 mm; inhibition zone (IZ) (Fusarium oxysporum [14]): 16 mm; inhibition zone (IZ) (Aspergillus niger [15]): 25 mm; MFC (Aspergillus flavus [16]): 100 µg/mL; MIC (Aspergillus flavus [16]): 8 µg/mL; MFC (Fusarium verticillioides [17]): 100 µg/mL; MIC (Fusarium verticillioides [17]): 12 µg/mL; inhibition zone (IZ) (Fusarium verticillioides [18]): 12 mm; inhibition zone (IZ) (Aspergillus niger [19]): 10 mm; MFC (Aspergillus niger [20]): 100 µg/mL; MIC (Aspergillus niger [20]): 10 µg/mL; inhibition zone (IZ) (Aspergillus flavus [21]): 16 mm; inhibition zone (IZ) (Aspergillus flavus [22]): 20 mm; inhibition zone (IZ) (Fusarium oxysporum [23]): 30 mm; MFC (Fusarium oxysporum [24]): 100 µg/mL; MIC (Fusarium oxysporum [24]): 15 µg/mL
